biological target: T1, Inhibitor of nuclear factor kappa-B kinase subunit beta (Homo sapiens, UniProt O14920); assay: Inhibition of IKK2
T1 sequence (O14920 whole entry): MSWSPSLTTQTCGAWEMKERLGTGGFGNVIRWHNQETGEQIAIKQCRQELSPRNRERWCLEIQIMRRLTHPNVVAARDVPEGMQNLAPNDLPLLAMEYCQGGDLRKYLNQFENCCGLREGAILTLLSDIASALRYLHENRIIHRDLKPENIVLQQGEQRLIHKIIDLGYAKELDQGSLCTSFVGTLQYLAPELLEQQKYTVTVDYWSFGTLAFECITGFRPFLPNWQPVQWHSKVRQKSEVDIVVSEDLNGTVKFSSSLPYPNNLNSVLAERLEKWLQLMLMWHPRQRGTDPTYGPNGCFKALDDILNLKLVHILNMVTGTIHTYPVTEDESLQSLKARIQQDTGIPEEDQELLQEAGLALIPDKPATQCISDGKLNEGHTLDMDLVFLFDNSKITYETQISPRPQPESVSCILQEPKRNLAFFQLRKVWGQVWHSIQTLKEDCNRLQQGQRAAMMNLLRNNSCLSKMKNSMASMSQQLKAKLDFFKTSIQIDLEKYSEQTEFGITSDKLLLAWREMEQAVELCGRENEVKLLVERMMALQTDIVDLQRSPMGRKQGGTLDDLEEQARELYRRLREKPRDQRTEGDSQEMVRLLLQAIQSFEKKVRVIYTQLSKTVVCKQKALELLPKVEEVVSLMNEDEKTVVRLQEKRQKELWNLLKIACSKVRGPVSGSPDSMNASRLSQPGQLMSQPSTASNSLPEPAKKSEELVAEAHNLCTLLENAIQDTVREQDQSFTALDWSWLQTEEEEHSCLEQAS
Summary of the method: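 IKK-2 added at room temperature to 50 µg/mL GST-IκBα with ATP in 25 mM Tris·HCl, pH 7.5, containing MgCl₂, phosphate salts, NaCl, KCl, 1 mM DTT, 5% glycerol and BSA. Stopped after 60 min with 33 mM EDTA. Phospho-IκBα read by fluorescence-polarization competition between an anti-phospho-IκBα antibody and a fluorescein-labelled phosphopeptide.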

| IC50 | Compound |
| --- | --- |
| 0.049 µM | CC(=O)N[C@@H](C)c1cccc(-c2nc3c(nc(NCCN)c4ncn(C)c43)s2)c1 |
| 0.027 µM | CCNc1nc2sc(-c3cccc([C@H](C)NC(=O)CNC(C)=O)c3)nc2c2c1ncn2C |
| 0.055 µM | CCNc1nc2sc(-c3cccc([C@@H](C)NC(C)=O)c3)nc2c2c1ncn2C |
| 0.06 µM | CNc1nc2sc(-c3ccc(CNC(C)=O)cc3)nc2c2c1ncn2C |
| 0.028 µM | CNc1nc2sc(-c3cccc([C@@H](C)NC(C)=O)c3)nc2c2c1ncn2C |
| 0.039 µM | CCNCC(=O)N[C@@H](C)c1cccc(-c2nc3c(nc(NCC)c4ncn(C)c43)s2)c1 |
| 0.036 µM | CCNc1nc2sc(-c3cccc(C(C)(C)NC(C)=O)c3)nc2c2c1ncn2C |
| 0.016 µM | CCNc1nc2sc(-c3cccc([C@H](C)NC(=O)COCC)c3)nc2c2c1ncn2C |
| 0.057 µM | CC(=O)N[C@@H](C)c1cccc(-c2nc3c(nc(NCC(F)(F)F)c4ncn(C)c43)s2)c1 |

system: PBMC; assay: Antiinflammatory activity in human PBMC assessed as inhibition of LPS-induced TNFalpha release treated for 5 mins before LPS challenge measured after 6 hrs by ELISA; format: functional, cell-based
Summary of the method: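 PBMCs purified from heparinized healthy-volunteer blood by Ficoll-Hypaque gradient and suspended at 5 × 10⁶/mL in RPMI with 10% FBS. Cells preincubated with compound (0.2% DMSO) for 5 min at room temperature. LPS added from a 200 ng/mL stock, then 6 h at 37 °C. Medium TNF-α measured by ELISA. IC50 by linear regression.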

| Compound | IC50 |
| --- | --- |
| CC(=O)NCc1cc(-c2cc3nc(NC4CC4)c4ncn(C)c4n3n2)ccc1F | 0.73 µM |
| CC(=O)N[C@@H](C)c1cccc(-c2nc3c(nc(NCCN)c4ncn(C)c43)s2)c1 | 4.89 µM |
| Cc1ccc2nc(NCCN)c3ncc(C)n3c2c1 [BMS-345541] | 1 µM |
| CCNc1nc2sc(-c3cccc([C@H](C)NC(=O)CNC(C)=O)c3)nc2c2c1ncn2C | 0.48 µM |
| CCNc1nc2sc(-c3cccc([C@@H](C)NC(C)=O)c3)nc2c2c1ncn2C | 0.7 µM |
| CNc1nc2sc(-c3ccc(CNC(C)=O)cc3)nc2c2c1ncn2C | 0.53 µM |
| CNc1nc2sc(-c3cccc([C@@H](C)NC(C)=O)c3)nc2c2c1ncn2C | 0.56 µM |
| CCNCC(=O)N[C@@H](C)c1cccc(-c2nc3c(nc(NCC)c4ncn(C)c43)s2)c1 | 0.44 µM |
| CCNc1nc2sc(-c3cccc(C(C)(C)NC(C)=O)c3)nc2c2c1ncn2C | 0.4 µM |
| CCNc1nc2sc(-c3cccc([C@H](C)NC(=O)COCC)c3)nc2c2c1ncn2C | 0.6 µM |
| CC(=O)N[C@@H](C)c1cccc(-c2nc3c(nc(NCC(F)(F)F)c4ncn(C)c43)s2)c1 | 1.36 µM |

— ChEMBL document CHEMBL1641407, “Imidazo[4,5-d]thiazolo[5,4-b]pyridine based inhibitors of IKK2: synthesis, SAR, PK/PD and activity in a preclinical model of rheumatoid arthritis” (Bioorg Med Chem Lett, 2011)
